Measurements: ChEMBL document CHEMBL1140869, “Organocatalyzed highly atom economic one pot synthesis of tetrahydropyridines as antimalarials” (2009)
Converted amounts (≈) assume the structure as drawn.

Experiments:
Assay type in all cases: functional
Plasmodium falciparum [1] = experiment: Antimalarial schizonticidal activity against Plasmodium falciparum 3D7 infected erythrocytes at 1.25 ug/ml after 30-39 hrs
Outline: (§1)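 Schizont maturation test (WHO protocol, minor modifications): drug dilutions in complete RPMI 1640 with parasite added. Final culture was 3–4% hematocrit and 1.0–2.0% parasitized erythrocytes (>95% rings), with 0.5% AlbuMax II and 15 µM hypoxanthine. Incubated 30–39 h at 37 °C under 5% CO2. Giemsa-stained thin smears were scored for schizont maturation relative to untreated controls, giving % schizont inhibition at each concentration.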

Plasmodium falciparum [2] = experiment: Antimalarial schizonticidal activity against Plasmodium falciparum 3D7 infected erythrocytes at 10 ug/ml after 30-39 hrs; outline: as §1
Plasmodium falciparum [3] = experiment: Antimalarial schizonticidal activity against Plasmodium falciparum 3D7 infected erythrocytes at 5 ug/ml after 30-39 hrs; outline: as §1
Plasmodium falciparum [4] = experiment: Antimalarial schizonticidal activity against Plasmodium falciparum 3D7 infected erythrocytes at 2.5 ug/ml after 30-39 hrs; outline: as §1
Plasmodium falciparum [5] = experiment: Antimalarial schizonticidal activity against Plasmodium falciparum 3D7 infected erythrocytes at 0.78 ug/ml after 30-39 hrs; outline: as §1
Plasmodium falciparum [6] = experiment: Antimalarial activity schizonticidal against Plasmodium falciparum 3D7 infected erythrocytes at 0.05 ug/ml after 30-39 hrs; outline: as §1
Plasmodium falciparum [7] = experiment: Antimalarial schizonticidal activity against Plasmodium falciparum 3D7 infected erythrocytes at 0.39 ug/ml after 30-39 hrs; outline: as §1
Plasmodium falciparum [8] = experiment: Antimalarial schizonticidal activity against Plasmodium falciparum 3D7 infected erythrocytes at 0.09 ug/ml after 30-39 hrs; outline: as §1
Plasmodium falciparum [9] = experiment: Antimalarial schizonticidal activity against Plasmodium falciparum 3D7 infected erythrocytes at 0.19 ug/ml after 30-39 hrs; outline: as §1
Plasmodium falciparum [10] = experiment: Antimalarial schizonticidal activity against Plasmodium falciparum 3D7 infected erythrocytes after 30-39 hrs; outline: as §1

SMILES	inhibition at 1.25 µg/mL (Plasmodium falciparum [1]) [%]	inhibition at 10 µg/mL (Plasmodium falciparum [2]) [%]	inhibition at 5 µg/mL (Plasmodium falciparum [3]) [%]	inhibition at 2.5 µg/mL (Plasmodium falciparum [4]) [%]	inhibition at 0.78 µg/mL (Plasmodium falciparum [5]) [%]	inhibition at 0.05 µg/mL (Plasmodium falciparum [6]) [%]	inhibition at 0.39 µg/mL (Plasmodium falciparum [7]) [%]	inhibition at 0.09 µg/mL (Plasmodium falciparum [8]) [%]	inhibition at 0.19 µg/mL (Plasmodium falciparum [9]) [%]	MIC (Plasmodium falciparum [10]) [mg/L]
CCOC(=O)C1=C(Nc2ccc(OC)cc2)CC(c2cccc(Cl)c2)N(c2ccc(OC)cc2)C1c1cccc(Cl)c1 (centres undefined)	16	100	92	50						
COC(=O)C1=C(Nc2ccc(Cl)cc2)CC(c2ccc(OC)cc2)N(c2ccc(Cl)cc2)C1c1ccc(OC)cc1 (centres undefined)	100	100	100	100	95	16	75	33	41	
COC(=O)C1=C(Nc2ccc(OC)cc2)CC(c2ccc(Br)cc2)N(c2ccc(OC)cc2)C1c1ccc(Br)cc1 (centres undefined)	33	100	100	95						
COC(=O)C1=C(Nc2ccc(OC)cc2)CC(c2ccc(OC)cc2)N(c2ccc(OC)cc2)C1c1ccc(OC)cc1 (centres undefined)	86	100	100	90						
COC(=O)C1=C(Nc2ccccc2)CC(c2ccc(OCc3ccccc3)cc2)N(c2ccccc2)C1c1ccc(OCc2ccccc2)cc1 (centres undefined)	0	23	2	2						
COC(=O)C1=C(Nc2ccc(OC)cc2)CC(c2cccc(Cl)c2)N(c2ccc(OC)cc2)C1c1cccc(Cl)c1 (centres undefined)	33	100	100	100						
COC(=O)C1=C(Nc2ccccc2)CC(c2ccc(OC)cc2)N(c2ccccc2)C1c1ccc(OC)cc1 (centres undefined)	100	100	100	100	94	25	67	45	47	
COC(=O)C1=C(Nc2ccc(Cl)cc2)CC(c2ccc(Br)cc2)N(c2ccc(Cl)cc2)C1c1ccc(Br)cc1 (centres undefined)	0	33	0	0						
COC(=O)C1=C(Nc2ccccc2)CC(c2ccc(F)cc2)N(c2ccccc2)C1c1ccc(F)cc1 (centres undefined)	100	100	100	100	100	16	100	33	75	
COC(=O)C1=C(Nc2ccccc2)CC(c2ccc(Br)cc2)N(c2ccccc2)C1c1ccc(Br)cc1 (centres undefined)	46	100	100	85						
CCOC(=O)C1=C(Nc2ccc(Cl)cc2)CC(c2ccc(Cl)cc2)N(c2ccc(Cl)cc2)C1c1ccc(Cl)cc1 (centres undefined)	0	83	66	0						
CCOC(=O)C1=C(Nc2ccc(OC)cc2)CC(c2ccccc2)N(c2ccc(OC)cc2)C1c1ccccc1 (centres undefined)	100	100	100	100	66	0	33	0	0	
CCOC(=O)C1=C(Nc2ccccc2)CC(c2ccccc2)N(c2ccccc2)C1c1ccccc1 (centres undefined)	25	100	100	92						
COC(=O)C1=C(Nc2ccccc2)CC(c2ccccc2)N(c2ccccc2)C1c1ccccc1 (centres undefined)	100	100	100	100	96	0	90	0	33	
COC(=O)C1=C(Nc2ccccc2)CC(c2cccc(Cl)c2)N(c2ccccc2)C1c1cccc(Cl)c1 (centres undefined)	46	100	81	81						
CCOC(=O)C1=C(Nc2ccc(Cl)cc2)CC(c2cccs2)N(c2ccc(Cl)cc2)C1c1cccs1 (centres undefined)	86	100	100	93						
COC(=O)C1=C(Nc2ccc(OC)cc2)CC(c2cccs2)N(c2ccc(OC)cc2)C1c1cccs1 (centres undefined)	100	100	100	100	100	16	100	25	75	
COC(=O)C1=C(Nc2ccc(Br)cc2)CC(c2ccc(OC)cc2)N(c2ccc(Br)cc2)C1c1ccc(OC)cc1 (centres undefined)	25	100	100	91						
COC(=O)C1=C(Nc2ccc(OC)cc2)CC(c2ccc(F)cc2)N(c2ccc(OC)cc2)C1c1ccc(F)cc1 (centres undefined)	100	100	100	100	100	91	100	100	100	
COC(=O)C1=C(Nc2ccc(Cl)cc2)CC(c2ccc(F)cc2)N(c2ccc(Cl)cc2)C1c1ccc(F)cc1 (centres undefined)	93	100	100	100						
CCOC(=O)C1=C(Nc2ccccc2)CC(c2cccnc2)N(c2ccccc2)C1c1cccnc1 (centres undefined)	100	100	100	100	100	42	100	42	97	
CCN(CC)CCCC(C)Nc1ccnc2cc(Cl)ccc12 (centres undefined) [CHLOROQUINE]	86	100	100	97	100	54	100	86	97	0.025 (≈ 0.0782 µM)
